Activity calls are given as the source filed them.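 Rule for the calls: active = inhibition of 30% or more at any tested concentration; inactive = the rest.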
Biological target: Leucine aminopeptidase (Plasmodium falciparum (isolate 3D7)) (UniProt Q8IL11)
Assay: inhibition of P. falciparum M17 leucine aminopeptidase – biochemical, QFRET, H-Leu-NHMec substrate, set 3, selectivity assay for PFM1AAP inhibitor project, dose response (AID 624164)
Conditions: purified rPFM17LAP, H-Leu-NHMec fluorogenic cleavage
Method in brief: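 System: purified recombinant P. falciparum M17 leucine aminopeptidase (rPFM17LAP). Input: enzyme 5 µg/mL. Also added: H-Leu-NHMec 0.1 mM. Dosing: ten twofold doses from 100 µM, 2% DMSO. Incubation: enzyme reaction with compound, 90 min at room temperature. Technique: fluorescence of released NHMec, excitation 370 nm, emission 460 nm. Benchmarks: no-enzyme background wells.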

Leucine aminopeptidase (Plasmodium falciparum (isolate 3D7)), sequence (Q8IL11 whole entry, looked up): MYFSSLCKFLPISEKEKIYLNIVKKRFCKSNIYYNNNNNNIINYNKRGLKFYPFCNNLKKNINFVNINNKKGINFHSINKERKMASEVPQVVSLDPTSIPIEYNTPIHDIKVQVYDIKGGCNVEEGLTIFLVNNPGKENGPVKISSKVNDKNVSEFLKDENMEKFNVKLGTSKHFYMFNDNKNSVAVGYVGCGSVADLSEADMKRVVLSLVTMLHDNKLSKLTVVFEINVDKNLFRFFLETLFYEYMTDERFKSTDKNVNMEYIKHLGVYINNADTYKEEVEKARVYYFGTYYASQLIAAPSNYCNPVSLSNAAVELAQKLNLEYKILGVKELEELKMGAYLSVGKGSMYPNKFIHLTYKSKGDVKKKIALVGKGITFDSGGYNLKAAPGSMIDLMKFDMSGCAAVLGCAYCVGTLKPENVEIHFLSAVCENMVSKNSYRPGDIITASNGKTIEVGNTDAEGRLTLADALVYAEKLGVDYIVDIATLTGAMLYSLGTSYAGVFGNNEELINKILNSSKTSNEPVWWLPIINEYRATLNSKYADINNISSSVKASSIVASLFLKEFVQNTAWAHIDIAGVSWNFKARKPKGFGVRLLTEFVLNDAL

| IC50 [µM] | inhibition (at 100 µM (top of the series)) | SMILES | other results |
| --- | --- | --- | --- |
| 28.5 |  | O=C(NCc1ccccc1F)C1CCN(S(=O)(=O)c2ccc(Br)s2)CC1 |  |
|  |  | O=C(NCc1ccc2c(c1)OCO2)C1CCN(S(=O)(=O)c2sccc2Br)CC1 | inhibition (at 50 µM (top of the series)): inactive |
|  | inactive | O=C(NCc1cccc(F)c1)C1CCN(S(=O)(=O)c2sccc2Br)CC1 |  |
|  | inactive | O=C(Nc1ccc2c(c1)OCO2)C1CCN(S(=O)(=O)c2sccc2Br)CC1 |  |
|  | inactive | O=C(NCCc1ccc2c(c1)OCO2)C1CCN(S(=O)(=O)c2ccc(Cl)s2)CC1 |  |
| 43.6 |  | O=C(NCc1ccc(F)cc1)C1CCN(S(=O)(=O)c2ccc(Cl)s2)CC1 |  |
|  | inactive | O=C(NCCc1ccc2c(c1)OCO2)C1CCN(S(=O)(=O)c2sccc2Br)CC1 |  |
|  | inactive | O=C(NCc1ccc(F)cc1)C1CCN(S(=O)(=O)c2ccc(Br)cc2)CC1 |  |
|  | inactive | O=C(NCc1cccc(F)c1)C1CCN(S(=O)(=O)c2cc(Br)c(Br)s2)CC1 |  |
| 35.4 |  | O=C(NCc1ccc2c(c1)OCO2)C1CCN(S(=O)(=O)c2ccc(Cl)s2)CC1 |  |
|  | inactive | O=C(NCCc1ccc2c(c1)OCO2)C1CCN(S(=O)(=O)c2cc(Br)c(Br)s2)CC1 |  |
|  | inactive | O=C(NCc1ccccc1F)C1CCN(S(=O)(=O)c2cc(Br)c(Br)s2)CC1 |  |
| 50 |  | O=C(NCc1ccccc1F)C1CCN(S(=O)(=O)c2ccc(Cl)s2)CC1 |  |
|  | inactive | O=C(NCCc1ccc2c(c1)OCO2)C1CCN(S(=O)(=O)c2ccc(Br)s2)CC1 |  |
| 82.3 |  | O=C(NCc1ccccc1F)C1CCN(S(=O)(=O)c2ccc(Br)cc2)CC1 |  |
|  | inactive | O=C(NCc1ccc(F)cc1)C1CCN(S(=O)(=O)c2sccc2Br)CC1 |  |
|  | inactive | O=C(NCc1ccc2c(c1)OCO2)C1CCN(S(=O)(=O)c2cc(Br)c(Br)s2)CC1 |  |
| 16.4 |  | O=C(NCc1ccc2c(c1)OCO2)C1CCN(S(=O)(=O)c2ccc(Br)s2)CC1 |  |
| 50 |  | O=C(NCc1cccc(F)c1)C1CCN(S(=O)(=O)c2ccc(Cl)s2)CC1 |  |
|  | inactive | O=C(NCc1ccccc1F)C1CCN(S(=O)(=O)c2sccc2Br)CC1 |  |
|  | inactive | O=C(Nc1ccc2c(c1)OCO2)C1CCN(S(=O)(=O)c2cc(Br)c(Br)s2)CC1 |  |
|  | inactive | O=C(Nc1ccc2c(c1)OCO2)C1CCN(S(=O)(=O)c2ccc(Br)cc2)CC1 |  |
|  | inactive | O=C(NCc1ccc2c(c1)OCO2)C1CCN(S(=O)(=O)c2ccc(Br)cc2)CC1 |  |
|  | inactive | O=C(Nc1ccc2c(c1)OCO2)C1CCN(S(=O)(=O)c2ccc(Cl)s2)CC1 |  |
|  | inactive | O=C(NCc1ccc(F)cc1)C1CCN(S(=O)(=O)c2cc(Br)c(Br)s2)CC1 |  |
| 50.6 |  | O=C(NCc1cccc(F)c1)C1CCN(S(=O)(=O)c2ccc(Br)cc2)CC1 |  |
| 44.3 |  | O=C(NCc1ccc(F)cc1)C1CCN(S(=O)(=O)c2ccc(Br)s2)CC1 |  |
|  | inactive | O=C(Nc1ccc2c(c1)OCO2)C1CCN(S(=O)(=O)c2ccc(Br)s2)CC1 |  |
|  | inactive | O=C(NCCc1ccc2c(c1)OCO2)C1CCN(S(=O)(=O)c2ccc(Br)cc2)CC1 |  |
| 24.7 |  | O=C(NCc1cccc(F)c1)C1CCN(S(=O)(=O)c2ccc(Br)s2)CC1 |  |
